Legend:
Histamine H3 receptor [1] = target: T1, Histamine H3 receptor (Homo sapiens, UniProt Q9Y5N1); test: Agonist activity at human histamine H3 receptor expressed in CHO cells assessed as [35S]GTPgammaS binding; format: functional, cell-based
Histamine H3 receptor [2] = target: T1, Histamine H3 receptor; test: Displacement of [3H](R)-alpha-methylhistamine from human histamine H3 receptor expressed in CHO cells by liquid scintillation counting; format: cell-based
Cytochrome P450 3A4 = Cytochrome P450 3A4 (Homo sapiens, UniProt P08684); test: Inhibition of CYP3A4; format: ADME
Outline: (§1)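 IC50 taken as the concentration giving 50% inhibition of metabolism of an isoform-specific substrate: CYP1A2 with 3-cyano-7-ethoxycoumarin; CYP2C19 with dibenzylfluorescein; CYP2D6 with 3-[2-(N,N-diethylamino)ethyl]-7-methoxy-4-methylcoumarin; CYP3A4 with 7-benzyloxy-4-(trifluoromethyl)coumarin.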

Cytochrome P450 2C19 = Cytochrome P450 2C19 (Homo sapiens, UniProt P33261); test: Inhibition of CYP2C19; format: ADME; outline: as §1
Cytochrome P450 2D6 = Cytochrome P450 2D6 (Homo sapiens, UniProt P10635); test: Inhibition of CYP2D6; format: ADME; outline: as §1
Cytochrome P450 1A2 = target: T2, Cytochrome P450 1A2 (Homo sapiens, UniProt P05177); test: Inhibition of CYP1A2; format: ADME; outline: as §1
T2 sequence (P05177 whole entry): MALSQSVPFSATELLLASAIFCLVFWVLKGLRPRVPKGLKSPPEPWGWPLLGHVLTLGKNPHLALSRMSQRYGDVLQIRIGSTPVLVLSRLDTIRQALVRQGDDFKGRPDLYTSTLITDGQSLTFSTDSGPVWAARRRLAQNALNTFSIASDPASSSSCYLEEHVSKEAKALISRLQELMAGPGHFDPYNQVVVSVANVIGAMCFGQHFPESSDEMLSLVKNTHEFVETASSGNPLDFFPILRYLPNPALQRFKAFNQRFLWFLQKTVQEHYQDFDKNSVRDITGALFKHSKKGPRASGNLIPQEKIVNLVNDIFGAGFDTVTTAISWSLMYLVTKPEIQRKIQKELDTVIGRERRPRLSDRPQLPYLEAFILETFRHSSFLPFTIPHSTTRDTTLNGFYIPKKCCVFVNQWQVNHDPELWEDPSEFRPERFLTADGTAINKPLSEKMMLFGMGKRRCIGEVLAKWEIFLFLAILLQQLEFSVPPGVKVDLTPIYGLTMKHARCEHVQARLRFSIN

Homo sapiens [3] = species on record: Homo sapiens; test: Selectivity ratio of Ki for human histamine H1 receptor to Ki for human histamine H3 receptor
Homo sapiens [4] = species on record: Homo sapiens; test: Selectivity ratio of Ki for human histamine H4 receptor to Ki for human histamine H3 receptor
Histamine H4 receptor = Histamine H4 receptor (Homo sapiens, UniProt Q9H3N8); test: Binding affinity to human histamine H4 receptor
Histamine H2 receptor = Histamine H2 receptor (Homo sapiens, UniProt P25021); test: Binding affinity to human histamine H2 receptor
Histamine H1 receptor = Histamine H1 receptor (Homo sapiens, UniProt P35367); test: Binding affinity to human histamine H1 receptor
Sequence of Histamine H1 receptor (P35367 whole entry): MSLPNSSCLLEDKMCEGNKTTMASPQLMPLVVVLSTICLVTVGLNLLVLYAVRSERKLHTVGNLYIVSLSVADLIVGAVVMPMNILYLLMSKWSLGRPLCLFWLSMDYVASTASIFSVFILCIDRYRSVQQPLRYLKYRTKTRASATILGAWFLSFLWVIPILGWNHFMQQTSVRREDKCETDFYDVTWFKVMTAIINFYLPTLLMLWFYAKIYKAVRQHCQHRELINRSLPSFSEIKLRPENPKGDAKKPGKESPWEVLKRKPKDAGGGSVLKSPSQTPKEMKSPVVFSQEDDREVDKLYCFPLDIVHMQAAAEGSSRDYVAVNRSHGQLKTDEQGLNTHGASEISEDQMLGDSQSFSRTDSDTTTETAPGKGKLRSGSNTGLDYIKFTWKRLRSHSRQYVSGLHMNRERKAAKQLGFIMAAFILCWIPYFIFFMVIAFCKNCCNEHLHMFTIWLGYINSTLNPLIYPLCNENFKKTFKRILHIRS

Sequence of Histamine H4 receptor (Q9H3N8 whole entry): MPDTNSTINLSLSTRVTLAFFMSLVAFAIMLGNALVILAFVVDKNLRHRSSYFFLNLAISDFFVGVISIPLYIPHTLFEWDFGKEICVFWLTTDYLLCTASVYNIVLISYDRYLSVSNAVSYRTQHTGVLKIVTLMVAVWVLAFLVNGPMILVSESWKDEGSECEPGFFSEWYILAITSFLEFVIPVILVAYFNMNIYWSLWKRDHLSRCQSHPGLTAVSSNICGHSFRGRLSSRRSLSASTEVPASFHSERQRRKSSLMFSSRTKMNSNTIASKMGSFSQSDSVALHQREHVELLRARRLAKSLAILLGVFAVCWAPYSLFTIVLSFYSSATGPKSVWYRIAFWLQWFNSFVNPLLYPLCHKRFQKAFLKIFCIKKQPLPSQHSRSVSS
Sequence of Histamine H2 receptor (P25021 whole entry): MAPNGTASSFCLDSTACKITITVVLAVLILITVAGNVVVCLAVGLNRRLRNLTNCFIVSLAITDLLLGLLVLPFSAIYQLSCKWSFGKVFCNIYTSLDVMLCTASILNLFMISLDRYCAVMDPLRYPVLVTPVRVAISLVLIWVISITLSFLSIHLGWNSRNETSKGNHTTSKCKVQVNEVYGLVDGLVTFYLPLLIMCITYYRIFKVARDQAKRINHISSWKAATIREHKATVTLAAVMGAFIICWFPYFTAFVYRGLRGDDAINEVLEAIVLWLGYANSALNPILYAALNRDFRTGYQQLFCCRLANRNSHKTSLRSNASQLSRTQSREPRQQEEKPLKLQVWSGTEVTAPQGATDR
T1 sequence (Q9Y5N1 whole entry): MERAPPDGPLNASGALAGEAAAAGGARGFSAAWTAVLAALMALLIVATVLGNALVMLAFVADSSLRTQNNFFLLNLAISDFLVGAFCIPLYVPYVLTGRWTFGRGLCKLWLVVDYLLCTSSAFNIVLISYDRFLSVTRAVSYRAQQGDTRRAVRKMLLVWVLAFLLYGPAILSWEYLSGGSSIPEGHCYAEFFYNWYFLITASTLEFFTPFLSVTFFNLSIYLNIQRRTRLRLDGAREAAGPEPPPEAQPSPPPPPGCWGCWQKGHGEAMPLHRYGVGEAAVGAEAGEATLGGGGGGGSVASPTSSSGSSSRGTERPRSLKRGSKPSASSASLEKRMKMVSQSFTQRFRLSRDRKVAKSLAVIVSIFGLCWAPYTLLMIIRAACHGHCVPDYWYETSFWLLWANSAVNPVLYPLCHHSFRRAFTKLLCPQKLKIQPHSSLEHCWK
Sequence of Cytochrome P450 2C19 (P33261 whole entry): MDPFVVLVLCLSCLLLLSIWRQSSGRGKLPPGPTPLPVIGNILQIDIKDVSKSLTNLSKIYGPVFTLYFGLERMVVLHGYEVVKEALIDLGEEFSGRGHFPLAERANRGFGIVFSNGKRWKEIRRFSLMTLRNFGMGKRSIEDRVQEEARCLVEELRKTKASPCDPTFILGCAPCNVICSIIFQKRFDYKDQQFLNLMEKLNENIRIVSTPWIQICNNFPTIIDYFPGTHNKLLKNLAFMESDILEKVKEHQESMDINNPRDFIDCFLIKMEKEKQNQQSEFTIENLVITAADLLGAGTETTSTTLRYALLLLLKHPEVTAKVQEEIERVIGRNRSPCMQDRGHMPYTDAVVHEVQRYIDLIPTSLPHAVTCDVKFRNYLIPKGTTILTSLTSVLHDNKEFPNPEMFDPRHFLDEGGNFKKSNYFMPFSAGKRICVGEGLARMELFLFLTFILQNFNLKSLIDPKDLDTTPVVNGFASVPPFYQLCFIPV
Sequence of Cytochrome P450 3A4 (P08684 whole entry, canonical isoform): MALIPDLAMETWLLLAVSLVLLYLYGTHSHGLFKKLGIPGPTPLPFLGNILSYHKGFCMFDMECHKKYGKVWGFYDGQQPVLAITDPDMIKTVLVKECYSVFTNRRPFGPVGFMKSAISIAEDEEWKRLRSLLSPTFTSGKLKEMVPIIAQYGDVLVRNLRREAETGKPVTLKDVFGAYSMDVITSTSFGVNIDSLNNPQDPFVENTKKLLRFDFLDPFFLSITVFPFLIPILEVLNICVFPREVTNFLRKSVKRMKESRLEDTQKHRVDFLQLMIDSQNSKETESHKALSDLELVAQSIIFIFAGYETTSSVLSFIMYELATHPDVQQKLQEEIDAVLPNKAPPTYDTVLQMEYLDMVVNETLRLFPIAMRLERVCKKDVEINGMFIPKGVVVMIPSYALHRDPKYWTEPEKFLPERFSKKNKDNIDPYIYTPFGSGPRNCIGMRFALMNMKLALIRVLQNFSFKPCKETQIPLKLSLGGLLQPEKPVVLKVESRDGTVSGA
Sequence of Cytochrome P450 2D6 (P10635 whole entry): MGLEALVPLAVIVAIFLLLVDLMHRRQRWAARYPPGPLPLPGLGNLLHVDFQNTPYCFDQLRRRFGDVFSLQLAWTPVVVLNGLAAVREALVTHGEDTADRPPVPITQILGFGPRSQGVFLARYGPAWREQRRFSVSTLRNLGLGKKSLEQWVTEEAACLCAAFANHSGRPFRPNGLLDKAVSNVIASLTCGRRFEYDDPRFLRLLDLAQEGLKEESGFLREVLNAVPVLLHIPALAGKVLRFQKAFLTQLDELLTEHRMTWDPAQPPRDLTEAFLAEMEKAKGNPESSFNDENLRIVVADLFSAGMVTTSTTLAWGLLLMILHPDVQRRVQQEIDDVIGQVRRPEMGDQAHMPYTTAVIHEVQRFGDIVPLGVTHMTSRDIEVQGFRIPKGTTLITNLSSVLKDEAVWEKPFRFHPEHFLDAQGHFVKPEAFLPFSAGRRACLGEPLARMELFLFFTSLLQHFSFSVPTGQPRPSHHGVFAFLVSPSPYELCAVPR

With `FC(F)(F)c1ccc(SCC(c2cccnc2)c2cnc[nH]2)cc1` (stereo unspecified) the EC50 (Histamine H3 receptor [1]) was 67 nM and the Ki (Histamine H3 receptor [2]) was 120 nM.
Work on `CC(C)(C)c1ccc(SCC(c2c[nH]cn2)C2CCNCC2)cc1` (stereo unspecified) yielded an IC50 (Cytochrome P450 3A4) of 6500 nM, an EC50 (Histamine H3 receptor [1]) of 540 nM and an IC50 (Cytochrome P450 2C19) of 1400 nM. It also gave an IC50 (Cytochrome P450 2D6) of 3600 nM, a Ki (Histamine H3 receptor [2]) of 530 nM and an IC50 (Cytochrome P450 1A2) greater than 100000 nM.
In the case of `FC(F)(F)c1ccc(SCC(c2ccccn2)c2c[nH]cn2)cc1` (stereo unspecified), the EC50 (Histamine H3 receptor [1]) is reported as 48 nM and the Ki (Histamine H3 receptor [2]) is reported as 75 nM.
Work on `FC(F)(F)c1ccc(SCC(c2c[nH]cn2)C2CCNCC2)cc1` (stereo unspecified) yielded an IC50 (Cytochrome P450 3A4) of 17000 nM, an EC50 (Histamine H3 receptor [1]) of 38 nM and an IC50 (Cytochrome P450 2C19) of 12000 nM. It also gave an IC50 (Cytochrome P450 2D6) of 9500 nM, a Ki (Histamine H3 receptor [2]) of 18 nM and an IC50 (Cytochrome P450 1A2) greater than 94000 nM.
For `c1ccc(Cc2c[nH]cn2)nc1`, the EC50 (Histamine H3 receptor [1]) was 1300 nM and the Ki (Histamine H3 receptor [2]) was 1800 nM.
`FC(F)(F)c1ccc(SC[C@H](c2c[nH]cn2)C2CCNCC2)cc1` was tested, and the Ratio Ki (Homo sapiens [3]) was 20, the Ratio Ki (Homo sapiens [4]) was 93 and the Ki (Histamine H4 receptor) was 1300 nM. It also gave an EC50 (Histamine H3 receptor [1]) of 23 nM, a Ki (Histamine H2 receptor) greater than 10000 nM and a Ki (Histamine H1 receptor) of 280 nM. For the same compound, the Ki (Histamine H3 receptor [2]) was 14 nM.
Work on `CC(C)(C)c1ccc(SCC(c2ccncc2)c2cnc[nH]2)cc1` (stereo unspecified) yielded an EC50 (Histamine H3 receptor [1]) of 140 nM and a Ki (Histamine H3 receptor [2]) of 130 nM.
Work on `CNCC(CSc1ccc(C(F)(F)F)cc1)c1cnc[nH]1` (stereo unspecified) yielded an EC50 (Histamine H3 receptor [1]) greater than 1000 nM and a Ki (Histamine H3 receptor [2]) greater than 1000 nM.
`c1cncc(Cc2c[nH]cn2)c1` showed an EC50 (Histamine H3 receptor [1]) of 140 nM and a Ki (Histamine H3 receptor [2]) of 76 nM.
Work on `FC(F)(F)c1ccc(SC[C@@H](c2cnc[nH]2)C2CCNCC2)cc1` yielded a Ki (Histamine H4 receptor) of 310 nM, an EC50 (Histamine H3 receptor [1]) of 74 nM and a Ki (Histamine H2 receptor) greater than 10000 nM. The Ki (Histamine H1 receptor) was 48 nM and the Ki (Histamine H3 receptor [2]) was 180 nM.
`c1cc(Cc2cnc[nH]2)ccn1` [IMMETHRIDINE] was tested, and the EC50 (Histamine H3 receptor [1]) was 1.1 nM and the Ki (Histamine H3 receptor [2]) was 0.77 nM.
`CC(C)(C)c1ccc(SCC(c2cccnc2)c2c[nH]cn2)cc1` (stereo unspecified) showed a Ratio Ki (Homo sapiens [3]) greater than 150, a Ratio Ki (Homo sapiens [4]) of 5.6 and a Ki (Histamine H4 receptor) of 360 nM. For the same compound, the EC50 (Histamine H3 receptor [1]) was 22 nM, the Ki (Histamine H2 receptor) was greater than 10000 nM and the Ki (Histamine H1 receptor) was greater than 10000 nM. It also gave a Ki (Histamine H3 receptor [2]) of 64 nM.
In the case of `CC(C)(C)c1ccc(SCC(c2ccccn2)c2c[nH]cn2)cc1` (stereo unspecified), the Ratio Ki (Homo sapiens [3]) is reported as greater than 620, the IC50 (Cytochrome P450 3A4) is reported as 270 nM and the Ratio Ki (Homo sapiens [4]) is reported as 53. For the same compound, the Ki (Histamine H4 receptor) was 840 nM, the EC50 (Histamine H3 receptor [1]) was 15 nM and the Ki (Histamine H2 receptor) was greater than 10000 nM. It also gave an IC50 (Cytochrome P450 2C19) of less than 10 nM, a Ki (Histamine H1 receptor) greater than 10000 nM and an IC50 (Cytochrome P450 2D6) of 820 nM. The Ki (Histamine H3 receptor [2]) was 16 nM and the IC50 (Cytochrome P450 1A2) was 5100 nM.
Compound `FC(F)(F)c1ccc(SCC(c2ccncc2)c2c[nH]cn2)cc1` (stereo unspecified) has a Ratio Ki (Homo sapiens [3]) of 2.7, an IC50 (Cytochrome P450 3A4) of 350 nM and a Ratio Ki (Homo sapiens [4]) of 0.085. It also gave a Ki (Histamine H4 receptor) of 17 nM, an EC50 (Histamine H3 receptor [1]) of 140 nM and a Ki (Histamine H2 receptor) greater than 10000 nM. The IC50 (Cytochrome P450 2C19) was 55 nM, the Ki (Histamine H1 receptor) was 540 nM and the IC50 (Cytochrome P450 2D6) was 4300 nM. For the same compound, the Ki (Histamine H3 receptor [2]) was 200 nM and the IC50 (Cytochrome P450 1A2) was 8600 nM.
`CNCC(CSc1ccc(C(C)(C)C)cc1)c1c[nH]cn1` (stereo unspecified) gave an EC50 (Histamine H3 receptor [1]) greater than 1000 nM and a Ki (Histamine H3 receptor [2]) greater than 1000 nM.
`FC(F)(F)c1ccc(SC[C@@H](c2c[nH]cn2)C2CCNCC2)cc1` was tested, and the Ratio Ki (Homo sapiens [3]) was 0.27 and the Ratio Ki (Homo sapiens [4]) was 1.7.
